# Unmarked numbers belong to inactive results. Inconclusive results are not listed. Active and inactive are the calls of the source.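 How the source made its calls, unless noted: active means inhibition over a set limit, the all-compound mean plus 3 SD, in both replicate runs; inconclusive means over that limit in just one replicate run; inactive means at or under that limit in both runs.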
# What was measured:
# [1] = OD615 S. cerevisiae growth inhibition, permissive medium, pilot counter-assay, permissive growth control for S. cerevisiae lifespan shortening project (AID 705;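 active means growth inhibition above 25% in both replicates, a cutoff set 3 SD above the mean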); conditions: OD615, 24 h, at 10 µM, hits give high values
# Procedure, shortened: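 System – S. cerevisiae with engineered DeaD lifespan system · Buffer or medium – SC raffinose/galactose permissive medium · Schedule – cells pre-grown 4 h, then 24 h compound exposure, 30 °C humidified · Technique – culture turbidity as optical density at 615 nm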
# [2] = Restrictive medium S. cerevisiae growth inhibition, OD615, pilot screen of yeast lifespan reduction project, restrictive growth control (AID 706;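 active means growth inhibition above a set limit, 3 SD over mean compound inhibition, in both replicates, cut at about 43% in these data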;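 further: modified DeaD lifespan yeast strain shifted to restrictive glucose medium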); conditions: OD615, 48 h, at 10 µM, hits give high values
# Procedure, shortened: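 Material: engineered S. cerevisiae DeaD strain / Medium: glucose-based CSMM-D restrictive medium / Compound: single dose of 10 µM compound final, 0.25% DMSO / Timing: 4 h pre-incubation, 48 h exposure at 30 °C / Technique: OD615 absorbance reading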
# [3] = viability gain of MRP-1-high H69AR cells under doxorubicin, pilot screen, MRP-1 activator project, CellTiter-Glo, duplicate (AID 807;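 active means viability increase at or above a cutoff of the median across tested compounds plus 3 SD, cut at about 8.5% in these data, passing the limit was not always enough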;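 further: compound pretreatment 18-22 h then 72 h combined with doxorubicin; 0% = doxorubicin alone and 100% = vehicle without doxorubicin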); conditions: H69AR viability with doxorubicin, CellTiter-Glo luminescence; at 10 µM; hits give high values
# [4] = growth suppression of beta-catenin knockout HCT116, pilot screen, human colon tumor cells (AID 823;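 active means cell viability at or below a set limit in both duplicate runs, the limit being the all-compound median minus 4 SD, cut at about 23% in these data, passing the limit was not always enough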;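 further: 0% = wells killed by 20 µM Hyamine and 100% = untreated DMSO cell wells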); conditions: CellTiter-Glo, 60 h, at 10 µM, hits give low values
# [5] = growth suppression of PTEN-deleted HCT116, pilot screen, cell-based, HCT116 clonal line, CellTiter-Glo (AID 824;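 active means viability at or below 27.92% in each of two runs, the all-compound median minus 4 SD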;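 further: 0% = 20 µM Hyamine control and 100% = vehicle cell control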); conditions: 60 h, at 10 µM, hits give low values
# [6] = inhibitors of the yeast RAM network, pilot screen, dse1pr::URA3 reporter, 5-FOA selection (AID 869);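 further: 0% = DMSO wells with no growth and 100% = 10 µM 1-NA-PP1 with full growth; RAM network block rescues cells from 5-FOA so hits raise OD615 growth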; conditions: S. cerevisiae dse1pr::URA3 5-FOA growth, OD615, 2 d; at 10 µM; hits give high values; strain carries analog-sensitive mutant Cbk1 kinase
# [7] = RAM signaling pathway blockade in yeast – S. cerevisiae, Pdr1DBD-CYC8 efflux-inhibited sensitized strain, primary screen (AID 1298;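 active means RAM network inhibition above 8.4% in each of two replicates, 3 SD over the compound average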;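 further: 0% = DMSO untreated cells without growth and 100% = 10 µM 1-NA-PP1 full growth; higher means more yeast growth rescued from 5-FOA killing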); conditions: S. cerevisiae cbk1-as DSE1-URA3 strain, 5-FOA growth OD615, 2 d; at 50 µM; hits give high values
SMILES,growth inhibition [1] [%],growth inhibition [2],viability increase [3] [%],viability [4],viability [5],inhibition [6] [%],RAM network inhibition [7] [%]
CC1CC(C)CN(CCCNC(=O)Cc2c(C(=O)O)[nH]c3ccccc23)C1 (configuration not stated),-11.5,-13.5%,-0.1,103%,99.6%,0.68,1.78
CC(=O)N1CCc2cc(C(=O)CN3CCCN(Cc4ccc(F)cc4)C3)ccc21,4.55,9.21%,-1.12,102%,95.8%,1.48,2.92
CN1CCN(C(=O)c2ccccc2NC(=O)Cc2ccccc2)CC1,-12.3,1.69%,-1.06,98.4%,103%,1.83,1.81
Cc1cccc(Cn2c(SCCN3CCOCC3)nc3c2c(=O)n(C)c(=O)n3C)c1,1.68,1.63%,-2.36,103%,91%,0.9,5.93
Cn1c(C(=O)N2CCN(c3ccc(F)cc3)CC2)cc2c(=O)n(C)c3ccccc3c21,-6.62,-10.8%,-2.2,95.1%,85%,1.64,1.39
CC1Cc2ccccc2C(=O)N1 (configuration not stated),0.58,11.4%,0.15,106%,99%,0.36,3.5
Cc1ccc(NC(=O)Cn2cc3c(n2)CCC(C)C3)cc1 (configuration not stated),-1.07,2.22%,0.37,106%,88.6%,0.39,1.64
CC1CCc2nc3ccc(S(=O)(=O)N4CCC(C(=O)NC5CCCC5)CC4)cc3c(C(=O)O)c2C1 (configuration not stated),-0.78,10.5%,-2.1,94.8%,95.4%,1.08,3.59
CC(C)n1c(=O)[nH]c2ccccc21,-18.3,-9.29%,-4.28,89%,89.8%,0.575,2.88
CCOC(=O)Cn1c(=O)oc2cc(S(=O)(=O)N3CCCc4ccccc43)ccc21,-8.26,-5.77%,-1.08,88.2%,96%,2.77,6.73
Cc1ccc2oc(=O)n(CC(=O)O)c2c1,-6.32,5.35%,-0.21,98.6%,93.7%,1.27,-1.2
CC1(C)Cc2c(C#N)c(N)sc(=S)c2CO1,21.9,67% (active),-1.77,101%,106%,1.27,2.98
COc1cc(NC(=O)c2cc3c(C)nc4ccccc4c3o2)cc(OC)c1OC,7.32,13.2%,-5.18,86.2%,86.7%,0.93,0.97
CN(C(=O)c1ccccc1C(=O)c1ccccc1)C1CCS(=O)(=O)C1 (configuration not stated),-8.28,3.21%,-1.54,96.6%,95.4%,-0.06,1.85
CC(C)(C)NC(=O)CSc1nc(O)cc(=O)n1-c1ccccc1F,-5.45,-3.51%,-0.7,95.5%,101%,0.91,1.87
O=C(CSc1nc2c(cnn2-c2ccc(F)cc2)c(=O)[nH]1)N1CCCCC1,-8.1,7.12%,-3.71,91.7%,84.7%,2.99,1.77
Cc1cccn2c(=O)c3cc(C(=O)NCCN4CCOCC4)c(=N)n(CCc4ccccc4)c3nc12,-0.895,-4.73%,-5.8,5.75% (active),12.8% (active),1.02,2.73
O=C(O)CN1C(=O)C2C3C=CC(C3)C2C1=O (configuration not stated),-14.3,-14.5%,0.28,102%,88%,1.61,2.2

SMILES,growth inhibition [1] [%],growth inhibition [2],viability increase [3] [%],viability [4],viability [5],inhibition [6] [%],RAM network inhibition [7] [%]
CN1CCN(C(=O)c2ccccc2NC(=O)c2cccs2)CC1,-11,-8.35%,-2.33,98.5%,91.7%,0.45,2.03
CCCc1cc(=O)[nH]c(SCC(=O)NC2CCCCC2)n1,2.37,0.01%,-1.41,89.5%,94.8%,0.82,0.46
COc1ccccc1N(CC(O)CN1C(=O)NC(C)(C)C1=O)S(=O)(=O)c1ccc(C)cc1 (configuration not stated),-7.72,-4.29%,-0.66,101%,99.9%,1.41,5.03
O=C(O)CCC(=O)Nc1ccc(-c2nnc(-c3ccco3)o2)cc1,-12.8,-4.63%,-0.63,102%,99.8%,1.61,2.14
CCOc1ccc(CCNc2cc(C)nc3ncnn23)cc1OCC,-1.77,4.5%,-2.06,90.3%,94.1%,1.71,1.15
Cc1nc(=O)c(-c2ccccc2)c(C)n1CC1CCCO1 (configuration not stated),-7.12,-9.15%,-2.44,99.8%,96.4%,1.38,0.16
O=C(CN1CCOc2ccccc21)NCc1ccccc1,-29.7,4.34%,-6.69,98.2%,86%,0.395,2.11
CCN1CCCC1CNC(=O)Cn1cc2c(n1)CCC(C)C2 (configuration not stated),-3.58,0.66%,-1.37,91.7%,100%,0.72,1.7
CCOC(=O)c1[nH]c(C)c(C(=O)OCC)c1C,-9.48,1.48%,2.18,105%,97.5%,3.55,4.06
CCOC(=O)Nc1ccc2ncn(C)c(=O)c2c1,-16.6,-8.55%,-5.77,101%,94.8%,-0.055,1.08
O=C(c1nnc(Cc2ccc(Cl)cc2)o1)N1CCc2ccccc2C1,-7.83,7.34%,3.24,103%,107%,0.135,4.39
CCn1c(CCC(=O)Nc2cc(F)ccc2C)nc2cc(S(=O)(=O)N(C)C)ccc21,-6.57,-1.81%,-0.38,99.5%,97.1%,2.07,6.18
CCOC(=O)N1CCC(Nc2ccc3nnc(-c4ccccc4)n3n2)CC1,12.3,29.3%,-6.99,69.4%,66%,-0.975,2.57
CCOc1cccc(NC(=O)c2ccc(S(=O)(=O)N(C)C)cc2)c1,-7.19,-8.01%,-2.48,98.6%,92.4%,0.83,6
CCOC(=O)N1CCN(CC(=O)Nc2ccc(C)cc2)CC1,-4.43,4.79%,-3.03,98.3%,100%,1.11,-0.15
O=C(CSc1nc2c(c(=O)n1-c1ccc(Cl)cc1)SCC2)Nc1nccs1,-2.95,-4.84%,-2.93,82.5%,78.4%,3.08,5.03
Cn1c(NC(=O)c2ccccc2F)cc(=O)n(C)c1=O,-0.14,-2.47%,0.23,101%,106%,0.595,-1.63
COc1ccc(C2C(C(=O)N3CCN(c4ccccc4)CC3)c3ccccc3C(=O)N2C)cc1OC (configuration not stated),-8.36,-14.2%,-1.19,97.1%,99.3%,1.28,0.53

# Reference: PubChem BioAssay
